Reference: ChEMBL document CHEMBL1123201, “7-(Trifluoromethyl)-4-aminoquinoline hypotensives: novel peripheral sympatholytics” (J Med Chem, 1986)
“And” between values parts separate entries of the source, which are not always exact repeats. Identical values can stand only once. The source made the active and inactive calls. The calls are words filed in the database; no cut-off is given here.

Columns and labels:
Mus musculus [1] = organism: Mus musculus; test: Lowest dose of compound associated with clinical signs.; format: functional
Mus musculus [2] = organism: Mus musculus; test: Lowest dose of compound associated with unacceptable clinical signs.; format: functional
[3] = Acute toxicity was determined in mice; format: organism-based; details: mouse, in vivo
Rattus norvegicus [4] = test: Compound was tested for hypotensive activity by measuring the average change in mean arterial blood pressure in mmHg after 24 hr at 0.05 mg/Kg oral dosing of a conscious rat; format: functional, Artery
How it was run: (§1)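 Restrained (towel-wrapped, to raise sympathetic tone) conscious female Sprague-Dawley rats with chronic indwelling aortic cannulas exteriorized at the nape; blood pressure recorded directly by transducer before and 4 and 24 h after oral dosing. Compound suspended in carboxymethylcellulose vehicle, 10 mL/kg; doses 50 to 0.05 mg/kg. Two rats averaged per time point; average change ≥5 mmHg taken as significant (p < 0.05).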

Rattus norvegicus [5] = test: Compound was tested for hypotensive activity by measuring the average change in mean arterial blood pressure in mmHg after 24 hr at 0.15 mg/Kg oral dosing of a conscious rat; format: functional, Artery; how it was run: as §1
Rattus norvegicus [6] = test: Compound was tested for hypotensive activity by measuring the average change in mean arterial blood pressure in mmHg after 24 hr at 0.5 mg/Kg oral dosing of a conscious rat; format: functional, Artery; how it was run: as §1
Rattus norvegicus [7] = test: Compound was tested for hypotensive activity by measuring the average change in mean arterial blood pressure in mmHg after 24 hr at 1.5 mg/Kg oral dosing of a conscious rat; format: functional, Artery; how it was run: as §1
Rattus norvegicus [8] = test: Compound was tested for hypotensive activity by measuring the average change in mean arterial blood pressure in mmHg after 24 hr at 15 mg/Kg oral dosing of a conscious rat; format: functional, Artery; how it was run: as §1
Rattus norvegicus [9] = test: Compound was tested for hypotensive activity by measuring the average change in mean arterial blood pressure in mmHg after 4 hr at 0.05 mg/Kg oral dosing of a conscious rat; format: functional, Artery; how it was run: as §1
Rattus norvegicus [10] = test: Compound was tested for hypotensive activity by measuring the average change in mean arterial blood pressure in mmHg after 4 hr at 0.15 mg/Kg oral dosing of a conscious rat; format: functional, Artery; how it was run: as §1
Rattus norvegicus [11] = test: Compound was tested for hypotensive activity by measuring the average change in mean arterial blood pressure in mmHg after 4 hr at 0.5 mg/Kg oral dosing of a conscious rat; format: functional, Artery; how it was run: as §1
Rattus norvegicus [12] = test: Compound was tested for hypotensive activity by measuring the average change in mean arterial blood pressure in mmHg after 4 hr at 1.5 mg/Kg oral dosing of a conscious rat; format: functional, Artery; how it was run: as §1
Rattus norvegicus [13] = test: Compound was tested for hypotensive activity by measuring the average change in mean arterial blood pressure in mmHg after 4 hr at 15 mg/Kg oral dosing of a conscious rat; format: functional, Artery; how it was run: as §1
Mus musculus [14] = organism: Mus musculus; test: Lowest dose of compound associated with clinical signs; NA is Not Acceptable.; format: functional, organism-based
Rattus norvegicus [15] = test: Compound was tested for hypotensive activity by measuring the average change in mean arterial blood pressure in mmHg after 24 hr at 50 mg/Kg oral dosing of a conscious rat; format: functional, Artery; how it was run: as §1
Rattus norvegicus [16] = test: Hypotensive activity in conscious rat 4 hr after 5 mg/kg p.o. administration.; format: functional; details: route oral; how it was run: as §1
Rattus norvegicus [17] = test: Compound was tested for hypotensive activity by measuring the average change in mean arterial blood pressure in mmHg after 4 hr at 50 mg/Kg oral dosing of a conscious rat; format: functional, Artery; how it was run: as §1
Rattus norvegicus [18] = test: Hypotensive activity in conscious rat 24 hr after 5 mg/kg p.o. administration.; format: functional; details: route oral; how it was run: as §1
Rattus norvegicus [19] = test: Compound was tested for hypotensive activity by measuring the average change in mean arterial blood pressure in mmHg after 24 hr at 150 mg/Kg oral dosing of a conscious rat; format: functional, Artery
Rattus norvegicus [20] = test: Compound was tested for hypotensive activity by measuring the average change in mean arterial blood pressure in mmHg after 4 hr at 150 mg/Kg oral dosing of a conscious rat; format: functional, Artery
Rattus norvegicus [21] = test: Compound was tested for hypotensive activity by measuring the average change in mean arterial blood pressure in mmHg after 24 hr at 0.1 mg/Kg oral dosing of a conscious rat; format: functional, Artery; how it was run: as §1
Rattus norvegicus [22] = test: Compound was tested for hypotensive activity by measuring the average change in mean arterial blood pressure in mmHg after 4 hr at 0.1 mg/Kg oral dosing of a conscious rat; format: functional, Artery; how it was run: as §1
Mus musculus [23] = organism: Mus musculus; test: Lowest dose of compound associated with clinical signs; format: functional
Rattus norvegicus [24] = test: Compound was tested for hypotensive activity by measuring the average change in mean arterial blood pressure in mmHg 24 hr after at 50 mg/Kg oral dosing of a conscious rat; format: functional, Artery; how it was run: as §1
Rattus norvegicus [25] = test: Compound was tested for hypotensive activity by measuring the average change in mean arterial blood pressure in mmHg after 24 hr at 10 mg/Kg oral dosing of a conscious rat; format: functional, Artery; how it was run: as §1
Rattus norvegicus [26] = test: Compound was tested for hypotensive activity by measuring the average change in mean arterial blood pressure in mmHg after 4 hr at 10 mg/Kg oral dosing of a conscious rat; format: functional, Artery; how it was run: as §1
Rattus norvegicus [27] = test: Compound was tested for hypotensive activity by measuring the average change in mean arterial blood pressure in mmHg at 3 mg/Kg oral dosing of a conscious rat; IA is Inactive; format: functional, organism-based; details: Artery; how it was run: as §1
Rattus norvegicus [28] = test: Compound was tested for hypotensive activity by measuring the average change in mean arterial blood pressure in mmHg at 4 hr after at 50 mg/Kg oral dosing of a conscious rat; format: functional, Artery; how it was run: as §1
Rattus norvegicus [29] = test: Compound was tested for hypotensive activity by measuring the average change in mean arterial blood pressure in mmHg after 24 hr at 1 mg/Kg oral dosing of a conscious rat; format: functional, Artery; how it was run: as §1
Rattus norvegicus [30] = test: Compound was tested for hypotensive activity by measuring the average change in mean arterial blood pressure in mmHg after 4 hr at 1 mg/Kg oral dosing of a conscious rat; format: functional, Artery; how it was run: as §1

Compound | Dose (Mus musculus [2]) | LD50 [3] | Activity (Rattus norvegicus [6]) | Activity (Rattus norvegicus [11]) | Activity (Rattus norvegicus [15]) | Activity (Rattus norvegicus [17]) | Activity (Rattus norvegicus [18]) | Activity (Rattus norvegicus [16]) | also measured
O=C(c1ccc(Nc2ccnc3cc(C(F)(F)F)ccc23)cc1)N1CCN(S(=O)(=O)c2ccc(F)cc2)CC1 [LOSULAZINE] | >3160 mg/kg | > 3160 mg/kg | -15 mmHg | -10 mmHg | – | – | – | – | Dose (Mus musculus [1]): 100 mg/kg; Activity (Rattus norvegicus [4]): -2 mmHg; Activity (Rattus norvegicus [5]): -14 mmHg; Activity (Rattus norvegicus [7]): -21 mmHg; Activity (Rattus norvegicus [8]): -25 mmHg; Activity (Rattus norvegicus [9]): -6 mmHg; Activity (Rattus norvegicus [10]): -12 mmHg; Activity (Rattus norvegicus [12]): -17 mmHg; Activity (Rattus norvegicus [13]): -19 mmHg
O=C(c1ccc(Nc2ccnc3cc(C(F)(F)F)ccc23)cc1)N1CCC(O)(c2ccc(Cl)cc2)CC1 | <100 mg/kg | 237 mg/kg | -22 mmHg | -19 mmHg | – | – | – | – | DOSE (Mus musculus [14]): Not acceptable
Fc1ccc(N2CCN(Cc3ccc(Nc4ccnc5cc(C(F)(F)F)ccc45)cc3)CC2)cc1 | – | – | – | – | -18 mmHg | -4 mmHg | – | – | Activity (Rattus norvegicus [16]; 5 mg/kg): -7 mmHg and -9 mmHg
Cc1ccc(S(=O)(=O)N2CCN(C(=O)c3ccc(Nc4ccnc5cc(C(F)(F)F)ccc45)cc3)CC2)cc1 | – | – | – | – | – | – | -25 mmHg | -42 mmHg | –
COc1ccccc1N1CCN(C(=O)c2ccc(Nc3ccnc4cc(C(F)(F)F)ccc34)cc2)CC1 | – | – | – | – | -27 mmHg | -13 mmHg | – | – | –
COc1ccccc1N1CCN(S(=O)(=O)c2ccc(Nc3ccnc4cc(C(F)(F)F)ccc34)cc2)CC1 | – | – | – | – | – | – | -14 mmHg | -1 mmHg | –
O=C(c1ccc(Nc2ccnc3cc(C(F)(F)F)ccc23)cc1)N1CCN(c2[nH]cnc3ncnc2-3)CC1 | – | – | – | – | -3 mmHg | -4 mmHg | – | – | –
COc1ccc(C2=CCN(C(=O)c3ccc(Nc4ccnc5cc(C(F)(F)F)ccc45)cc3)CC2)cc1 | – | – | – | – | – | – | -2 mmHg | -6 mmHg | –
COc1ccc(C2(O)CCN(C(=O)c3ccc(Nc4ccnc5cc(C(F)(F)F)ccc45)cc3)CC2)cc1 | – | – | – | – | – | – | -5 mmHg | -15 mmHg | –
O=C(c1ccc(Nc2ccnc3cc(C(F)(F)F)ccc23)cc1)N1CCC(c2ccccc2)CC1 | – | – | – | – | -17 mmHg | -4 mmHg | – | – | –
CSc1nccc(N2CCN(C(=O)c3ccc(Nc4ccnc5cc(C(F)(F)F)ccc45)cc3)CC2)n1 | – | – | – | – | – | – | -16 mmHg | -8 mmHg | –
CN(C)S(=O)(=O)N1CCN(C(=O)c2ccc(Nc3ccnc4cc(C(F)(F)F)ccc34)cc2)CC1 | >3160 mg/kg | > 3160 mg/kg | -2 mmHg | -6 mmHg | – | – | -6 mmHg | -18 mmHg | Dose (Mus musculus [1]): 100 mg/kg
CS(=O)(=O)c1ccc(N2CCN(C(=O)c3ccc(Nc4ccnc5cc(C(F)(F)F)ccc45)cc3)CC2)cc1 | 1000 mg/kg | 3160 mg/kg | -5 mmHg | -7 mmHg | – | – | -16 mmHg | -10 mmHg | Dose (Mus musculus [1]): 316 mg/kg
COc1ccc(N2CCN(Cc3ccc(Nc4ccnc5cc(C(F)(F)F)ccc45)cc3)CC2)cc1 | – | – | – | – | -1 mmHg | 1 mmHg | – | – | Activity (Rattus norvegicus [19]): -16 mmHg; Activity (Rattus norvegicus [20]): -5 mmHg
O=C(c1ccc(Nc2ccnc3cc(C(F)(F)F)ccc23)cc1)N1CCN(c2ccccc2)CC1 | – | – | – | – | -13 mmHg | 4 mmHg | – | – | –
O=C(c1ccc(Nc2ccnc3cc(C(F)(F)F)ccc23)cc1)N1CCN(S(=O)(=O)c2ccc(Cl)cc2)CC1 | >3160 mg/kg | > 3160 mg/kg | -15 mmHg | -13 mmHg | – | – | -34 mmHg | -20 mmHg | Dose (Mus musculus [1]): <100 mg/kg
COc1ccc(N2CCN(C(=O)c3ccc(Nc4ccnc5cc(C(F)(F)F)ccc45)cc3)CC2)cc1 | – | – | – | – | -18 mmHg | -19 mmHg | – | – | –
O=C(c1ccc(Nc2ccnc3cc(C(F)(F)F)ccc23)cc1)N1CC=C(c2ccc(Cl)cc2)CC1 | 316 mg/kg | 1000 mg/kg | – | – | – | – | -16 mmHg | -7 mmHg | Dose (Mus musculus [1]): <100 mg/kg; Activity (Rattus norvegicus [21]): -11 mmHg; Activity (Rattus norvegicus [22]): -3 mmHg
Cc1cccc(C2=CCN(C(=O)c3ccc(Nc4ccnc5cc(C(F)(F)F)ccc45)cc3)CC2)c1 | – | – | – | – | – | – | -8 mmHg | -8 mmHg | –
COc1ccc(S(=O)(=O)N2CCN(C(=O)c3ccc(Nc4ccnc5cc(C(F)(F)F)ccc45)cc3)CC2)cc1 | – | – | – | – | – | – | -3 mmHg | -6 mmHg | –
O=C(c1ccc(Nc2ccnc3cc(C(F)(F)F)ccc23)cc1)N1CCN(c2ccccn2)CC1 | 316 mg/kg | 1400 mg/kg | -2 mmHg | 2 mmHg | – | – | -13 mmHg | -10 mmHg | Dose (Mus musculus [1]): <100 mg/kg
O=C(c1ccc(Nc2ccnc3cc(C(F)(F)F)ccc23)cc1)N1CCNCC1 | 1000 mg/kg | 1780 mg/kg | – | – | – | – | – | – | Dose (Mus musculus [23]): 100 mg/kg; Activity (Rattus norvegicus [24]): -22 mmHg; Activity (Rattus norvegicus [25]): -8 mmHg; Activity (Rattus norvegicus [26]): -7 mmHg; Activity (Rattus norvegicus [27]): inactive; Activity (Rattus norvegicus [28]): -15 mmHg
Cc1cc(N2CCN(C(=O)c3ccc(Nc4ccnc5cc(C(F)(F)F)ccc45)cc3)CC2)nc(N)n1 | – | – | – | – | -4 mmHg | -3 mmHg | – | – | –
O=C(c1ccc(Nc2ccnc3cc(C(F)(F)F)ccc23)cc1)N1CCN(c2ccc(F)cc2)CC1 | – | – | – | – | – | – | -10 mmHg | -11 mmHg | Activity (Rattus norvegicus [29]): 1 mmHg; Activity (Rattus norvegicus [30]): -12 mmHg
Cc1ccccc1N1CCN(S(=O)(=O)c2ccc(Nc3ccnc4cc(C(F)(F)F)ccc34)cc2)CC1 | – | – | 0 mmHg | -1 mmHg | – | – | -13 mmHg | -10 mmHg | –
Cc1cccc(C2(O)CCN(C(=O)c3ccc(Nc4ccnc5cc(C(F)(F)F)ccc45)cc3)CC2)c1 | – | – | -1 mmHg | -4 mmHg | – | – | -4 mmHg | -10 mmHg | –
COc1cc(N2CCN(C(=O)c3ccc(Nc4ccnc5cc(C(F)(F)F)ccc45)cc3)CC2)nc(OC)n1 | <100 mg/kg | > 3160 mg/kg | -12 mmHg | -2 mmHg | -29 mmHg | -13 mmHg | -24 mmHg | -10 mmHg | Dose (Mus musculus [1]): <100 mg/kg
